ChEMBL document CHEMBL4428073, “Design, Synthesis, and Bioactivation of O-Glycosylated Prodrugs of the Natural Nitric Oxide Precursor N(ω)-Hydroxy-l-arginine” (J Med Chem, 2016)
Blank lines part the entries; values can stand above or below the molecule they belong to. Calls of active or inactive are those of the source. No cut-off for these calls is given here.

What was measured:
[1] = Prodrug activation assessed as almond beta-glucosidase-mediated Nomega-hydroxy-L-arginine formation at 500 uM measured up to 150 mins by HPLC analysis; settings: prunus dulcis, 2.5 h
In short: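 β-Glucosidase (recombinant, almond; 33 U/mL) pre-incubated 3 min at 37 °C in 50 mM triethanolamine pH 7.0. Reaction started with prodrug (500 µM). Aliquots at 0, 15, 45, 90 and 150 min quenched with equal volume ice-cold MeOH, then centrifuged. Supernatant analysed by o-phthalaldehyde/fluorescence HPLC. No-enzyme controls run alongside. Mean ± SD, n = 2-3.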

[2] = target: T1, Nitric oxide synthase, inducible (Mus musculus, UniProt P29477); experiment: Prodrug activation in LPS-stimulated mouse […] cells assessed as iNOS-mediated Nomega-hydroxy-L-arginine formation by measuring increase in NO release at 1 mM incubated for 2.5 hrs by Hoechst 33342/DAF-FM-DA staining based fluorescence microscopic analysis; settings: 1000 µM
T1 sequence (P29477 whole entry): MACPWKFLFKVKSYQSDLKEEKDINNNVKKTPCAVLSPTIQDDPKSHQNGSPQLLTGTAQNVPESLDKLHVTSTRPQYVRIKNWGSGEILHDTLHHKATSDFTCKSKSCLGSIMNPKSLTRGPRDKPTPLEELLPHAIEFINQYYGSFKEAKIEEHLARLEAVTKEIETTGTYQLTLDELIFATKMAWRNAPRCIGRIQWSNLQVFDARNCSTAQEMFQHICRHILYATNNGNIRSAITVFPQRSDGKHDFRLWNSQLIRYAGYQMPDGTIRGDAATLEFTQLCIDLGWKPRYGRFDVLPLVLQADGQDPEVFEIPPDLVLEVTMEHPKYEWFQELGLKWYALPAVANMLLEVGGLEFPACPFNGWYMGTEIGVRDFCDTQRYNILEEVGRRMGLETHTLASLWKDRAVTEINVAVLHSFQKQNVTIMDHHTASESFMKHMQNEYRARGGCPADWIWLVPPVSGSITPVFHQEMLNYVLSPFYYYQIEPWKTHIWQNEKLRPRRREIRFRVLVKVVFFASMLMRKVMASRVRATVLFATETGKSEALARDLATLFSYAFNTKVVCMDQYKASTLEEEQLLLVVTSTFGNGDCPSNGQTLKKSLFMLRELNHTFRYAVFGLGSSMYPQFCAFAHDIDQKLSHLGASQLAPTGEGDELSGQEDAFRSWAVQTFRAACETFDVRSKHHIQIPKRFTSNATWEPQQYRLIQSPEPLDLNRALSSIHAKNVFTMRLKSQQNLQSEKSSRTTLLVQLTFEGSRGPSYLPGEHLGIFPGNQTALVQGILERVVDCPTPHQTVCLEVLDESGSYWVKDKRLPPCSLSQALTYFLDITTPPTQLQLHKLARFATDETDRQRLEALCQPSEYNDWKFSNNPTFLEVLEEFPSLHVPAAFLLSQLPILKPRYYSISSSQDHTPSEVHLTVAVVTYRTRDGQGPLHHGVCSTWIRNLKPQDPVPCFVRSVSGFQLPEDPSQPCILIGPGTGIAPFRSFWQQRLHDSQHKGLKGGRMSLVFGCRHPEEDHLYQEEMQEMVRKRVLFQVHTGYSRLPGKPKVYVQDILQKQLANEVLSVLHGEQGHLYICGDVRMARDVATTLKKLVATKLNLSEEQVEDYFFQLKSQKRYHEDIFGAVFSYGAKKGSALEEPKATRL
In short: (§1)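 Washed into arginine/lysine-free DMEM with 2% FBS. Compound 1 mM final from DPBS++ stock, 150 min (L-NAME co-incubated where stated). Then 5 µM DAF-FM-DA plus 10 µM Hoechst 15 min. Six images per well, triplicate wells. Cell-normalized intensity minus DPBS++ control, scaled to reference substrate = 100%. Mean ± SEM.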

[3] = target: T1, Nitric oxide synthase, inducible; experiment: Prodrug activation in LPS-stimulated mouse […] cells assessed as iNOS-mediated Nomega-hydroxy-L-arginine formation by measuring increase in NO release at 1 mM incubated for 2.5 hrs in presence of NOS inhibitor L-NAME by Hoechst 33342/DAF-FM-DA staining based fluorescence microscopic analysis; settings: 1000 µM; in short: as §1
[4] = target: Beta-galactosidase (Escherichia coli, UniProt Q8VNN2); experiment: Prodrug activation assessed as recombinant Escherichia coli beta-galactosidase-mediated Nomega-hydroxy-L-arginine formation at 500 uM measured up to 150 mins by HPLC analysis; settings: 2.5 h
Sequence of Beta-galactosidase (Q8VNN2 whole entry): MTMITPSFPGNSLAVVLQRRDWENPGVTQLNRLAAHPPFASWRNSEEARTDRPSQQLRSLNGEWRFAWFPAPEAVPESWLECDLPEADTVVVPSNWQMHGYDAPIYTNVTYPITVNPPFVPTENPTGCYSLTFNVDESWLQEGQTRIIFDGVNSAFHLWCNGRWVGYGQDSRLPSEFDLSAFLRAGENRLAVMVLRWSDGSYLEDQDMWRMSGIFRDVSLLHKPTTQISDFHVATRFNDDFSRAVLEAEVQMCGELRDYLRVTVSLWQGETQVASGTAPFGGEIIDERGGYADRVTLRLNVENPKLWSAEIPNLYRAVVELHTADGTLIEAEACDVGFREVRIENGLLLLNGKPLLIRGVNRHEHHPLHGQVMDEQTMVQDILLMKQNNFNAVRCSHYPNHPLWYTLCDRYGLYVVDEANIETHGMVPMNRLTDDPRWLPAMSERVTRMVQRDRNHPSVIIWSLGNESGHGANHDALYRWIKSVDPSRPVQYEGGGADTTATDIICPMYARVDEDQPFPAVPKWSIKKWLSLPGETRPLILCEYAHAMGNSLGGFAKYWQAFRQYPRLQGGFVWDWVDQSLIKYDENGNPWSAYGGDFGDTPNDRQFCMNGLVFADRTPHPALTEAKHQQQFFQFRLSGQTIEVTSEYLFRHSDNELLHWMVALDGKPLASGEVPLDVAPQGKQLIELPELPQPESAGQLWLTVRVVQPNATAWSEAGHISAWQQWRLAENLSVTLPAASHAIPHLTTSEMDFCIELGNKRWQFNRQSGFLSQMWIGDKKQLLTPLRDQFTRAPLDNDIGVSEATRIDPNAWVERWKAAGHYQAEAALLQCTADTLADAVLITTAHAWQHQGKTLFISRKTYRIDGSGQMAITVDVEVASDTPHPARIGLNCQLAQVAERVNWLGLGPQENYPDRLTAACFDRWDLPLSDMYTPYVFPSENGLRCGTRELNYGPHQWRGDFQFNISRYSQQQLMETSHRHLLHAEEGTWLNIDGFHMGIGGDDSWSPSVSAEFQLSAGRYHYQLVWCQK
In short: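 Recombinant E. coli β-galactosidase (25 U/mL) pre-incubated 3 min at 37 °C in 50 mM triethanolamine pH 7.0, then prodrug added at 500 µM. Samples at 0, 15, 45, 90 and 150 min stopped with ice-cold MeOH, centrifuged and analysed by o-phthalaldehyde/fluorescence HPLC. No-enzyme controls included.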

[5] = Half life in 10 mM potassium phosphate buffer at 250 uM at pH 9 at 37 degC by HPLC analysis; assay type: physicochemical
In short: (§2)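 Half-life from incubations at 250 µM in 10 mM potassium phosphate buffer, 37 °C, pH 7.4 or 9.0. Sampling at 3, 6 and 24 h. HPLC of o-phthalaldehyde derivatives with fluorescence detection (ex 338 nm, em 425 nm).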

[6] = Half life in 10 mM potassium phosphate buffer at 250 uM at pH 7.4 at 37 degC by HPLC analysis; assay type: physicochemical; in short: as §2
[7] = Prodrug activation assessed as porcine liver carboxylesterase/recombinant Escherichia coli beta-galactosidase-mediated Nomega-hydroxy-L-arginine formation by measuring NO release at 500 uM preincubated for 150 mins followed by recombinant mouse iNOS and NADPH addition incubated for 30 mins followed by LDH and sodium pyruvate addition measured after 15 mins by Griess assay; settings: 0.5 h
[8] = Chemical stability in 10 mM potassium phosphate buffer at 250 uM at pH 7.4 incubated up to 24 hrs at 37 degC by HPLC analysis; assay type: physicochemical; settings: pH 7.4, 24 h
In short: (§3)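 Compound at 250 µM in 10 mM potassium phosphate buffer at pH 2.0, 7.4 or 9.0, 37 °C. Samples taken at 3, 6 and 24 h, diluted 1:1 with 100 mM potassium phosphate pH 7.4. Analysed by HPLC after o-phthalaldehyde derivatization: RP18 column at 37 °C, fluorescence detection (ex 338 nm, em 425 nm).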

[9] = Chemical stability in 10 mM potassium phosphate buffer at 250 uM at pH 9 incubated up to 24 hrs at 37 degC by HPLC analysis; assay type: physicochemical; settings: pH 9, 24 h; in short: as §3
[10] = Chemical stability in 10 mM potassium phosphate buffer at 250 uM at pH 2 incubated up to 24 hrs at 37 degC by HPLC analysis; assay type: physicochemical; settings: pH 2, 24 h; in short: as §3
[11] = tested on: J774.A1; experiment: Toxicity in mouse […] cells assessed as induction of apoptosis up to 1 mM after 2.5 hrs by Hoechst 33342/DAPI/GFP staining based fluorescence microscopic analysis; assay type: cell-based; settings: j774.a1, 2.5 h
In short: (§4)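 Stained with Hoechst 33342 and DAF-FM-DA, then imaged by automated fluorescence microscopy (about 1000 cells per well). Cell shape, blebbing, apoptosis and cell numbers judged against DPBS++ vehicle controls.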

[12] = tested on: J774.A1; experiment: Toxicity in mouse […] cells assessed as appearance of cell blebbing up to 1 mM after 2.5 hrs by Hoechst 33342/DAPI/GFP staining based fluorescence microscopic analysis; settings: j774.a1, 2.5 h; in short: as §4
[13] = target: T2, Nitric oxide synthase, inducible (Mus musculus) (UniProt P29477); experiment: Substrate activity at recombinant mouse iNOS assessed as increase in NO release incubated for 30 mins in presence of NADPH followed by LDH and sodium pyruvate addition measured after 15 mins by Griess assay
T2 sequence (whole entry): T1 sequence (P29477 whole entry)

[14] = tested on: J774.A1; experiment: Toxicity in mouse […] cells assessed as changes in cell shape up to 1 mM after 2.5 hrs by Hoechst 33342/DAPI/GFP staining based fluorescence microscopic analysis; settings: j774.a1, 2.5 h; in short: as §4
[15] = target: T2, Nitric oxide synthase, inducible (Mus musculus); experiment: Substrate activity at iNOS in LPS-stimulated mouse J744A.1 cells assessed as increase in NO release at 1 mM incubated for 2.5 hrs by Hoechst 33342/DAF-FM-DA staining based fluorescence microscopic analysis; in short: as §1
[16] = tested on: J774.A1; experiment: Toxicity in mouse […] cells assessed as reduction in cell proliferation up to 1 mM after 2.5 hrs by Hoechst 33342/DAF-FM-DA staining based fluorescence microscopic analysis; settings: j774.a1, 2.5 h; in short: as §4
[17] = target: T3, Liver carboxylesterase (Sus scrofa, UniProt Q29550); experiment: Prodrug activation assessed as porcine liver carboxylesterase-mediated Sodium Nomega-(beta-D-Galactopyranos-1-yloxy)-L-arginine formation at 500 uM measured up to 150 mins by HPLC analysis; settings: pig, 2.5 h
T3 sequence (Q29550 whole entry): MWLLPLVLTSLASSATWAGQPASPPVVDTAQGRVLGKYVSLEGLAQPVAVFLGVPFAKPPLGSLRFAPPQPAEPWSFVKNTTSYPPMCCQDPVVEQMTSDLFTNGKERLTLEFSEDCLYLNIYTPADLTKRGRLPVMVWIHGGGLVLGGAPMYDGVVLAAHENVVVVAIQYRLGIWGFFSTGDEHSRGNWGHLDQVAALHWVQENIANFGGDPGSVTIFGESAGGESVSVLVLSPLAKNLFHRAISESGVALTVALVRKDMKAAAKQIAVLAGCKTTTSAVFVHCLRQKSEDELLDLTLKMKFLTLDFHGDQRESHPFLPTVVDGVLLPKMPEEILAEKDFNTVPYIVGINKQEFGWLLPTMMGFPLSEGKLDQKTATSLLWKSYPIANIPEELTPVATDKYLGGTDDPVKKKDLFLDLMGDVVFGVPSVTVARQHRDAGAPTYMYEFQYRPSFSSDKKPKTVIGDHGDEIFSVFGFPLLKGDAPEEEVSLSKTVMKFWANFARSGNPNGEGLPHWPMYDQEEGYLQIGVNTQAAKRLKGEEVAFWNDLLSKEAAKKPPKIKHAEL
In short: (§5)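 Porcine liver carboxylesterase (133 U/mL) plus β-galactosidase (33 U/mL) pre-incubated 3 min at 37 °C in 50 mM triethanolamine pH 7.0. Started with prodrug at 500 µM. Samples at 0–150 min quenched with cold MeOH, centrifuged and analysed by o-phthalaldehyde/fluorescence HPLC. No-enzyme controls included.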

[18] = Prodrug activation assessed as porcine liver carboxylesterase/beta-galactosidase-mediated Nomega-hydroxy-L-arginine formation at 500 uM measured up to 150 mins by HPLC analysis; design: species or system Sus scrofa; settings: pig, 2.5 h; in short: as §5

SMILES: CC(=O)OC[C@H]1O[C@@H](O/N=C(\N)NCCC[C@H](N)C(=O)O)[C@H](OC(C)=O)[C@@H](OC(C)=O)[C@@H]1OC(C)=O.Cl.Cl
Drug metabolism [1]: Metabolite_Detected
Drug metabolism [2]: Metabolite_Detected
Drug metabolism [3]: Metabolite_Notdetected

SMILES: CCOC(=O)[C@@H](N)CCCN/C(N)=N/O[C@@H]1O[C@H](COC(C)=O)[C@H](OC(C)=O)[C@H](OC(C)=O)[C@H]1OC(C)=O.Cl.Cl
Drug metabolism [3]: Metabolite_Notdetected

SMILES: CC(=O)OC[C@H]1O[C@@H](O/N=C(\N)NCCC[C@H](N)C(=O)O)[C@H](OC(C)=O)[C@@H](OC(C)=O)[C@H]1OC(C)=O.Cl.Cl
Drug metabolism [2]: Metabolite_Notdetected
Drug metabolism [4]: Metabolite_Notdetected
half-life at 250 µM [5]: > 24 h
half-life at 250 µM [6]: > 24 h

SMILES: CCOC(=O)[C@@H](N)CCCN/C(N)=N/O[C@@H]1O[C@H](COC(C)=O)[C@@H](OC(C)=O)[C@H](OC(C)=O)[C@H]1OC(C)=O.Cl.Cl
Drug metabolism [2]: Metabolite_Detected
Drug metabolism [3]: Metabolite_Notdetected

Further lines, with some results ahead:

Drug metabolism [1]: Metabolite_Detected
Drug metabolism [2]: Metabolite_Detected
Drug metabolism [3]: Metabolite_Notdetected
SMILES: N/C(=N\O[C@@H]1O[C@H](CO)[C@@H](O)[C@H](O)[C@H]1O)NCCC[C@H](N)C(=O)[O-].[Na+]

Drug metabolism [2]: Metabolite_Detected
Drug metabolism [3]: Metabolite_Notdetected
SMILES: CCOC(=O)[C@@H](N)CCCN/C(N)=N/O[C@@H]1O[C@H](CO)[C@@H](O)[C@H](O)[C@H]1O.Cl.Cl

Drug metabolism [7]: Metabolite_Detected
Drug metabolism [1]: Metabolite_Detected
Stability [8]: Stable
Drug metabolism [2]: Metabolite_Notdetected
Drug metabolism [4]: Metabolite_Detected
Stability [9]: Stable
Stability [10]: Stable
SMILES: N/C(=N\O[C@@H]1O[C@H](CO)[C@H](O)[C@H](O)[C@H]1O)NCCC[C@H](N)C(=O)[O-].[Na+]

Activity [13]: Active
Activity [15]: Active
SMILES: N=C(NO)NCCC[C@H](N)C(=O)O
Activity [11]: Non-Toxic
Activity [12]: Non-Toxic
Activity [14]: Non-Toxic
Activity [16]: Non-Toxic

Drug metabolism [17]: Metabolite_Detected
Drug metabolism [7]: Metabolite_Detected
Drug metabolism [2]: Metabolite_Notdetected
Drug metabolism [18]: Metabolite_Detected
half-life at 250 µM [5]: 10 to 12 h
half-life at 250 µM [6]: 10 to 12 h
SMILES: CCOC(=O)[C@@H](N)CCCN/C(N)=N/O[C@@H]1O[C@H](CO)[C@H](O)[C@H](O)[C@H]1O.Cl.Cl
